Measured values of several laboratories.
pEC50, pIC50: −log10 of the molar value. Values after ≈ are worked out from the molar mass of the structure shown.

SMILES	organism	assay	test system	setting	quantity	result
CC1=C(Cn2cc(CO)nn2)C(=O)c2ccccc2C1=O	Schistosoma mansoni	parasite growth		72 h, larva	pIC50	5.98
Cc1ccc(NC(=O)c2ccc(COC(Cn3ccnc3)c3ccc(Cl)cc3Cl)cc2)cc1 (centres unmarked)	Pichia kudriavzevii	microbial growth, broth dilution			MIC80	0.125 µg/mL (≈ 0.26 µM)
Cc1nnc(-c2ccc3ccn(CC(=O)Nc4ccccc4Cl)c3c2)o1	Plasmodium knowlesi	parasite growth, SYBR Green		30 h, blood stage	pEC50	6.37
N#CC(=C1C=CC(=NOC(=O)OCc2ccccc2)C=C1)c1ccccc1	Pichia kudriavzevii	microbial growth, broth dilution	ATCC14243	48 h	MIC	128 µg/mL (≈ 359 µM)
CC1=C(Cn2cc(COC3COC3)nn2)C(=O)c2ccccc2C1=O	Schistosoma mansoni	parasite growth		72 h, larva	pIC50	5.97
C#CCOC(=O)ON=C1C=CC(=C(C#N)c2ccccc2)C=C1	Pichia kudriavzevii	microbial growth, broth dilution	ATCC14243	48 h	MIC	16 µg/mL (≈ 52.6 µM)
CC1=C(Cn2cc(CN3CCN(C(=O)OC(C)(C)C)CC3)nn2)C(=O)c2ccccc2C1=O	Schistosoma mansoni	parasite growth		72 h, larva	pIC50	5.82
OC(Cn1cncn1)(Cn1cncn1)c1ccc(F)cc1F	Pichia kudriavzevii	microbial growth, broth dilution	ATCC6258	48 h	MIC	0.7 µg/mL (≈ 2.29 µM)
O=C(Nc1ccc2ccccc2c1)c1ccc(COC(Cn2ccnc2)c2ccc(Cl)cc2Cl)cc1 (centres unmarked)	Pichia kudriavzevii	microbial growth, broth dilution			MIC80	32 µg/mL (≈ 62 µM)
CC1=C(Cc2cn(CCN3CCC(F)(F)CC3)nn2)C(=O)c2ccccc2C1=O	Schistosoma mansoni	parasite growth		72 h, larva	pIC50	5.80
Clc1ccc(COC(Cn2ccnc2)c2ccc(Cl)cc2Cl)c(Cl)c1 (centres unmarked)	Pichia kudriavzevii	microbial growth, broth dilution			MIC80	0.5 µg/mL (≈ 1.2 µM)
C=CC(=O)ON=C1C=CC(=C(C#N)c2ccccc2)C=C1	Pichia kudriavzevii	microbial killing, broth dilution	ATCC14243	48 h	MFC	16 µg/mL (≈ 57.9 µM)
CC(C)c1ccc(/C=C2\N=C(SCC(=O)O)N(c3ccccc3)C2=O)cc1	Fusarium solani	microbial growth, broth dilution			MIC	12 µg/mL (≈ 31.5 µM)
CC1=C(Cn2ccnc2[N+](=O)[O-])C(=O)c2ccccc2C1=O	Schistosoma mansoni	parasite growth		72 h, larva	pIC50	5.99
O=C(Nc1ccc2cccnc2c1)c1ccc(COC(Cn2ccnc2)c2ccc(Cl)cc2Cl)cc1 (centres unmarked)	Pichia kudriavzevii	microbial growth, broth dilution			MIC80	8 µg/mL (≈ 15.5 µM)
CC1=C(Cn2cc(C(C)(C)O)nn2)C(=O)c2ccccc2C1=O	Schistosoma mansoni	parasite growth		72 h, larva	pIC50	5.98
C#CCON=C1C=CC(=C(C#N)c2ccccc2)C=C1	Pichia kudriavzevii	microbial growth, broth dilution	ATCC14243	48 h	MIC	32 µg/mL (≈ 123 µM)
O=C(Nc1ccc(F)cc1F)c1ccc(COC(Cn2ccnc2)c2ccc(Cl)cc2Cl)cc1 (centres unmarked)	Pichia kudriavzevii	microbial growth, broth dilution			MIC80	0.03 µg/mL (≈ 0.0597 µM)
CC(=O)ON=C1C=CC(=C(C#N)c2ccccc2)C=C1	Pichia kudriavzevii	microbial killing, broth dilution	ATCC14243	48 h	MFC	16 µg/mL (≈ 60.5 µM)
O=C(Nc1ccc(Cl)cc1)c1ccc(COC(Cn2ccnc2)c2ccc(Cl)cc2Cl)cc1 (centres unmarked)	Pichia kudriavzevii	microbial growth, broth dilution			MIC80	0.125 µg/mL (≈ 0.25 µM)
CC1=C(Cn2cc([Si](C)(C)C)nn2)C(=O)c2ccccc2C1=O	Schistosoma mansoni	parasite growth		72 h, larva	pIC50	5.80
CC(=O)N1CCN(c2ccc(OCC3COC(Cn4ccnc4)(c4ccc(Cl)cc4Cl)O3)cc2)CC1 (centres unmarked)	Pichia kudriavzevii	microbial growth, broth dilution	ATCC14243	48 h	MIC	8 µg/mL (≈ 15.1 µM)
OC(Cn1cncn1)(Cn1cncn1)c1ccc(F)cc1F	Pichia kudriavzevii	microbial growth, broth dilution			MIC80	16 µg/mL (≈ 52.2 µM)
